What follows are compounds tested against 4-hydroxyphenylpyruvate dioxygenase (Sus scrofa, UniProt Q02110) (assay: Inhibition of pig liver 4-Hydroxyphenylpyruvate dioxygenase (4-HPPD) enzyme).
Method in brief: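 Spectrophotometric enol borate assay. Mixture: potassium phosphate/borate buffer (0.42 M H₃BO₃ brought to pH 6.2 with 0.17 M Na₃PO₄), 4-hydroxyphenylpyruvic acid (1.8 mM stock), reduced dichlorophenolindophenol with glutathione, and phenylpyruvate tautomerase. Equilibrated about 15 min at 308 nm, then enzyme added with varying inhibitor concentrations. Absorbance decrease at 308 nm followed for 15 min. IC50 from fit to v_i = v₀/(1+[I]/IC50).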

Sequence of 4-hydroxyphenylpyruvate dioxygenase (Q02110 whole entry): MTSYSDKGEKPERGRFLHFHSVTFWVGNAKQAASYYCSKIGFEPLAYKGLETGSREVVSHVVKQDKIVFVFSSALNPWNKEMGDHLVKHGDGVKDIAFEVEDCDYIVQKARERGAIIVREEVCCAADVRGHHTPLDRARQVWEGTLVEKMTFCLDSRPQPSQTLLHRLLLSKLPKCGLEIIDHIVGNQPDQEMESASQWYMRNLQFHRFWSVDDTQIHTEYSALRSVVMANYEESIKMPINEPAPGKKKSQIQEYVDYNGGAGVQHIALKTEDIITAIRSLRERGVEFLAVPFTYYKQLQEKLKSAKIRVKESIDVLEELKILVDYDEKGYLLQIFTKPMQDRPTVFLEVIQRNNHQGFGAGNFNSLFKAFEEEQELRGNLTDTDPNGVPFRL

Compound | IC50 [µM]
COC1=C(C(=O)c2ccccc2[N+](=O)[O-])C(=O)CCC1 | 52
O=C1CCCC(=O)C1=C(NO)c1ccccc1[N+](=O)[O-] | 50
O=C1CCCC(Cl)=C1C(=O)c1ccccc1[N+](=O)[O-] | 64
O=C1CCCC/C1=C(/O)c1ccccc1[N+](=O)[O-] | 0.7
O=C1CCC=C(Cl)/C1=C(/O)c1ccccc1[N+](=O)[O-] | 0.53

Continued, values first:

IC50 [µM] | Compound
250 | O=C1CCCC(=O)N1Cc1ccccc1[N+](=O)[O-]
126 | O=C1CCCC(O)=C1Cc1ccccc1[N+](=O)[O-]
0.16 | O=C1CCCC(=O)C1=C(O)c1ccccc1[N+](=O)[O-]
60 | O=C1CCCC(=O)N1C(=O)c1ccccc1[N+](=O)[O-]

— ChEMBL document CHEMBL1135420, “Mode of action of 4-hydroxyphenylpyruvate dioxygenase inhibition by triketone-type inhibitors” (J Med Chem, 2002)
